In test [1] the target is T1, Transient receptor potential cation channel subfamily V member 2 (Mus musculus) (UniProt Q9WTR1).
T1 sequence (whole entry): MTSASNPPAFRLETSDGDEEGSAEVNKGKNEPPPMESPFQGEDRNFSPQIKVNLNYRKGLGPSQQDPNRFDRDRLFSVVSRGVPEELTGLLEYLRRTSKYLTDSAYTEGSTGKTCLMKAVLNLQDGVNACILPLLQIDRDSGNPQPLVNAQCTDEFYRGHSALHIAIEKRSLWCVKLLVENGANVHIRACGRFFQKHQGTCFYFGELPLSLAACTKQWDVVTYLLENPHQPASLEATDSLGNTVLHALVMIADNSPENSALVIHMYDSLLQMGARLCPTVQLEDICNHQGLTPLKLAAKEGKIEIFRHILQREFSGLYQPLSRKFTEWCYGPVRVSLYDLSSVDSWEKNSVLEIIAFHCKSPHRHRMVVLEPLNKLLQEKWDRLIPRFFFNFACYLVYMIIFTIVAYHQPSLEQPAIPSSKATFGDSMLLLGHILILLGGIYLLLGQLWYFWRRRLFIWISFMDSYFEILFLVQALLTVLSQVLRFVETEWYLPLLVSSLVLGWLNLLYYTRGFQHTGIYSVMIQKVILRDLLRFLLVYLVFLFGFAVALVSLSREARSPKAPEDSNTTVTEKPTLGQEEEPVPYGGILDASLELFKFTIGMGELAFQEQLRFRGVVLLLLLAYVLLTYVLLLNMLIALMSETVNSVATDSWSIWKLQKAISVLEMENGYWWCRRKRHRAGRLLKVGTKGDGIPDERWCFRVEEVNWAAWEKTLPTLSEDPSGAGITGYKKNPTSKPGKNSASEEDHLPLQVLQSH
Briefly: Antagonist activity at mouse TRPV2 expressed in HEK293T cells assessed as inhibition of 2-APB evoked currents at -60 mV holding potential by whole-cell patch clamp assay. It counts as cell-based. The essentials: (§1)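 Whole-cell voltage clamp of transiently transfected HEK293T cells co-expressing GFP, recorded 36-96 h post-transfection. Hold -60 mV; pipettes 3-7 MΩ. Bath 165 mM NaCl, 10 mM HEPES pH 7.3; pipette 140 mM KCl, 10 mM HEPES pH 7.3. Room temperature (~25 °C). IC50 from Hill fits of I/I0, the current ratio after vs before inhibitor; mean ± SEM.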
(In general: In patch-clamp work, channel activity is measured electrically.)

Test [2] concerns Mus musculus. The test is described as follows: Antagonist activity at mouse TRPV2/LPAR1 expressed in LPA-stimulated HEK293T cells assessed as inhibition of 2-APB evoked currents at 1 uM dosed 3 mins after LPA stimulation by whole-cell patch clamp assay. The essentials:
as §1

In test [3] the test system is Mus musculus. Briefly: Antagonist activity at mouse TRPV2/LPAR1 expressed in LPA-stimulated HEK293T cells assessed as inhibition of 2-APB evoked currents at 10 uM dosed 3 mins after LPA stimulation by whole-cell patch clamp assay. The essentials: as §1
In test [4] the target is T2, Transient receptor potential cation channel subfamily V member 2 (Homo sapiens, UniProt Q9Y5S1).
T2 sequence (Q9Y5S1 whole entry): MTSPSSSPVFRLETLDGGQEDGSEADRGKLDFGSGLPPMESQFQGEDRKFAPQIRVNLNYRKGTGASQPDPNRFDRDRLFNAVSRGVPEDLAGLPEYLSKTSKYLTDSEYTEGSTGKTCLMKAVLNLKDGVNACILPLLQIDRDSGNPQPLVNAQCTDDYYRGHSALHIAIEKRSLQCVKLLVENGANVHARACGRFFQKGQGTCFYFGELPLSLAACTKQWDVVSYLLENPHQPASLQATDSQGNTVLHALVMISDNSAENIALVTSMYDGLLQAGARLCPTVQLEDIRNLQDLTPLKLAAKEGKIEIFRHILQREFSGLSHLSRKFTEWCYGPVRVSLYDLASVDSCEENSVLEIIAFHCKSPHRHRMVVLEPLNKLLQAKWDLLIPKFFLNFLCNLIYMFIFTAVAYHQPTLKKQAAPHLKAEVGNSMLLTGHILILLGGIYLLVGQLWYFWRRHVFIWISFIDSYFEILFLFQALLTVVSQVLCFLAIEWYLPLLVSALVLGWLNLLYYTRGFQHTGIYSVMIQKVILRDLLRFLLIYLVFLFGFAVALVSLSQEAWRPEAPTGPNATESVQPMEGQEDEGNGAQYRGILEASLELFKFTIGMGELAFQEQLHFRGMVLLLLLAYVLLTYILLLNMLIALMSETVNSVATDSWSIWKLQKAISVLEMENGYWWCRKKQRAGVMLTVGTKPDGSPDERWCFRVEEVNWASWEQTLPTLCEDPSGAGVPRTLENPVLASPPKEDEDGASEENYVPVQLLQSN
The test is described as follows: Antagonist activity at TRPV2 (unknown origin). The essentials: as §1

The target of test [5] is T1, Transient receptor potential cation channel subfamily V member 2 (Mus musculus). Briefly: Inhibition of mouse TRPV2 expressed in HEK293T cells assessed as inhibition of 2-APB evoked currents at 10 uM at -60 mV holding potential by whole-cell patch clamp assay. The format is cell-based. In short, it runs like this: as §1

Calls of active or inactive are those of the source. The calls are words filed in the database; no cut-off is given here.

The values below come from ChEMBL document CHEMBL4422635, “Structure-Based Discovery of a Subtype-Selective Inhibitor Targeting a Transient Receptor Potential Vanilloid Channel” (J Med Chem, 2019).

The IC50 is the concentration needed to halve the response being measured.

For `CN1CCN(c2cc(C(F)(F)F)nc(SCCC(=O)NCc3ccco3)n2)CC1`, in test [1], the inhibition entry was “Dose-dependent effect”.
For the molecule `Cc1noc(-c2ccc(-c3ccc(CC(=O)O)cc3)cc2)c1NC(=O)O[C@H](C)c1ccccc1Cl`, the inhibition entry in the test with Mus musculus [2] and in the test with Mus musculus [3] was “Active” each time.
For `COc1ccc(/C=C/C(=O)Nc2ccccc2C(=O)O)cc1OC` [TRANILAST], the 50% inhibitory concentration (IC50) in test [4] was above 10 µM.
As for `COc1ccc(-c2cc(C(F)(F)F)nc(SCCC(=O)NCc3ccco3)n2)cc1`, the inhibition entry in test [5] was “Active”. The inhibition result in test [1] was “Dose-dependent effect”.
